Several values for one entry are separate records, joined by “and”; a condition that tells them apart may be missing. Equal entries are not always repeated. Entries after “also recorded” stand apart in the source; their conditions may differ.
Assays:
[1] = system: cardiac repolarization (QTc interval) in healthy volunteers; assay: Exposure-response; format: in vivo, human
[2] = Plasma glasdegib pharmacokinetics after single oral doses; format: in vivo, human; conditions: for AUCextrap / CL/F: fasted, n=35, arithmetic mean ± SD; for Cmax / half-life: human, plasma, po
Procedure, shortened: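 Healthy volunteers in a randomized, double-blind, 4-period crossover received single oral doses after an overnight fast (≥10 hours), with washout ≥6 days. Plasma was assayed by validated HPLC-MS/MS: calibration 3–3000 ng/mL with 1/concentration² weighting, LLOQ 3 ng/mL, samples stored at −70°C. Cmax, Tmax, AUClast, AUCinf, CL/F, apparent volume and terminal half-life were derived by noncompartmental analysis.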

[3] = patient population, cited from earlier work
[4] = system: cardiac repolarization (QTc interval) in healthy volunteers; assay: Thorough QT study: ANCOVA of QTcF versus time-matched placebo; format: in vivo, human; conditions: for QTcF Difference (Glasdegib‐Placebo) (90%CI) / QTcF LS Mean: N = 35
[5] = system: patients with advanced hematologic malignancies; conditions: cited from earlier work
healthy volunteers = assay: Safety and tolerability; format: in vivo, human
[6] = system: human ether‐à‐go‐go‐related gene (hERG) potassium channels; conditions: human embryonic kidney 293 cells; cited from earlier work
[7] = glasdegib 150 mg single oral dose
[8] = glasdegib 300 mg single oral dose
[9] = glasdegib 150 mg single dose, 0.5 h postdose
[10] = glasdegib 150 mg single dose, 1 h postdose
[11] = glasdegib 150 mg single dose, 1.5 h postdose
[12] = glasdegib 150 mg single dose, 2 h postdose
[13] = glasdegib 150 mg single dose, 3 h postdose
[14] = glasdegib 150 mg single dose, 4 h postdose
[15] = glasdegib 150 mg single dose, 6 h postdose
[16] = glasdegib 150 mg single dose, 24 h postdose
[17] = glasdegib 300 mg single dose, 0.5 h postdose
[18] = glasdegib 300 mg single dose, 1 h postdose
[19] = glasdegib 300 mg single dose, 1.5 h postdose
[20] = glasdegib 300 mg single dose, 2 h postdose
[21] = glasdegib 300 mg single dose, 3 h postdose
[22] = glasdegib 300 mg single dose, 4 h postdose
[23] = glasdegib 300 mg single dose, 6 h postdose
[24] = glasdegib 300 mg single dose, 24 h postdose
[25] = moxifloxacin 400 mg single dose

SMILES: CN1CC[C@@H](NC(=O)Nc2ccc(C#N)cc2)C[C@@H]1c1nc2ccccc2[nH]1 [Glasdegib]
- PK/PD hysteresis (lag between plasma concentration and effect on QTc) ([1]; 150 and 300 mg single doses): No PK/PD hysteresis
- mean slope estimate describing the ∆QTcF‐concentration relationship ([1]; LME model): 0.005 ms/ng/mL
- effect on heart rate (change in RR interval, ∆RR versus concentration) ([1]; LME model of ∆RR versus glasdegib concentration): not to have a meaningful effect on heart rate; also recorded: relationship of negligible magnitude
- Slope Estimate From Final Model, ∆QTcF per ng/mL (95%CI) ([1]; QTcF, LME model): 0.005 (0.004‐0.006) Milliseconds per ng/mL
- Slope Estimate From Final Model, ∆QTcS per ng/mL (95%CI) ([1]; QTcS (study population-specific correction), LME model): 0.004 (0.003‐0.005) Milliseconds per ng/mL
- Model‐Derived ∆∆QTcS (90%CI) ([1]; Supratherapeutic Steady‐State Cmax (2445 ng/mL)): 11.89 (10.14‐13.64) Milliseconds
- Model‐Derived ∆∆QTcF (90%CI) ([1]; Supratherapeutic Steady‐State Cmax (2445 ng/mL), 200 mg once daily): 13.72 (11.95‐15.49) Milliseconds
- Model‐Derived ∆∆QTcS (90%CI) ([1]; Therapeutic Steady‐State Cmax (1137 ng/mL)): 6.55 (5.68‐7.43) Milliseconds
- Model‐Derived ∆∆QTcF (90%CI) ([1]; Therapeutic Steady‐State Cmax (1137 ng/mL), 100 mg once daily): 7.34 (6.46‐8.22) Milliseconds
- Model‐Derived ∆∆QTcF (90%CI) ([1]; Therapeutic Steady‐State Cmax (1137 ng/mL), 100 mg once daily, listed as glasdegib): 7.3 Milliseconds and 7.34 Milliseconds
- upper bound of the 90%CI of mean predicted ΔΔQTcF ([1]; mean therapeutic glasdegib Cmax): < 10 milliseconds
- upper bound of the 90%CI of mean predicted ΔΔQTcF ([1]; supratherapeutic glasdegib Cmax (twice the therapeutic dose)): < 20 milliseconds
- AUCextrap [2, 7]: 0.6660 ± 0.30%
- CL/F [2, 7]: 10.37 ± 3.58 L/h
- AUCextrap [2, 8]: 0.4113 ± 0.19%
- CL/F [2, 8]: 10.09 ± 3.05 L/h
- Cmax ([2]; 150 mg): 1120 ± 388 ng/mL
- half-life ([2]; 150 mg): 15.8 ± 2.06 h
- Cmax ([2]; 300 mg): 2300 ± 651 ng/mL
- half-life ([2]; 300 mg): 15.5 ± 1.77 h
- dose proportionality of geometric mean AUCinf and Cmax ([2]; single oral doses of 150 and 300 mg): increased proportionally with dose
- Therapeutic Steady‐State Cmax ([3]; 100 mg once daily): Therapeutic Steady‐State Cmax (1137 ng/mL)
- Supratherapeutic Steady‐State Cmax ([3]; 200 mg once daily): Supratherapeutic Steady‐State Cmax (2445 ng/mL)
- highest 90%CI upper bound for the largest and placebo‐ and baseline‐adjusted QTcF change ([4]; glasdegib 150 mg (therapeutic plasma exposure), 4 hours postdose): 10.22 milliseconds
- upper bound of the 2‐sided 90%CIs for all time‐matched least‐squares mean differences in QTcF between glasdegib and placebo ([4]; glasdegib 150 mg and 300 mg single doses): < 20 milliseconds
- QTcF Difference (Glasdegib‐Placebo) (90%CI) [4, 9]: −0.09 (−2.28 to 2.09) Milliseconds
- QTcF LS Mean [4, 9]: 406.43 Milliseconds
- QTcF Difference (Glasdegib‐Placebo) (90%CI) [4, 10]: 2.07 (−0.11 to 4.25) Milliseconds
- QTcF LS Mean [4, 10]: 407.86 Milliseconds
- QTcF Difference (Glasdegib‐Placebo) (90%CI) [4, 11]: 5.17 (2.99‐7.35) Milliseconds
- QTcF LS Mean [4, 11]: 410.08 Milliseconds
- QTcF Difference (Glasdegib‐Placebo) (90%CI) [4, 12]: 5.98 (3.80‐8.16) Milliseconds
- QTcF LS Mean [4, 12]: 410.58 Milliseconds
- QTcF Difference (Glasdegib‐Placebo) (90%CI) [4, 13]: 7.76 (5.58‐9.95) Milliseconds
- QTcF LS Mean [4, 13]: 412.06 Milliseconds
- QTcF Difference (Glasdegib‐Placebo) (90%CI) [4, 14]: 8.03 (5.85‐10.22) Milliseconds
- QTcF LS Mean [4, 14]: 413.23 Milliseconds
- QTcF Difference (Glasdegib‐Placebo) (90%CI) [4, 15]: 5.11 (2.93‐7.29) Milliseconds
- QTcF LS Mean [4, 15]: 407.38 Milliseconds
- QTcF Difference (Glasdegib‐Placebo) (90%CI) [4, 16]: 5.92 (3.74‐8.10) Milliseconds
- QTcF LS Mean [4, 16]: 410.98 Milliseconds
- highest 90%CI upper bound for the largest, placebo‐ and baseline‐adjusted QTcF change ([4]; glasdegib 300 mg (supratherapeutic plasma exposure), 3 hours postdose): 15.61 milliseconds
- QTcF Difference (Glasdegib‐Placebo) (90%CI) [4, 17]: 0.65 (−1.53 to 2.83) Milliseconds
- QTcF LS Mean [4, 17]: 407.18 Milliseconds
- QTcF Difference (Glasdegib‐Placebo) (90%CI) [4, 18]: 5.14 (2.96‐7.32) Milliseconds
- QTcF LS Mean [4, 18]: 410.92 Milliseconds
- QTcF Difference (Glasdegib‐Placebo) (90%CI) [4, 19]: 9.84 (7.66‐12.02) Milliseconds
- QTcF LS Mean [4, 19]: 414.75 Milliseconds
- QTcF Difference (Glasdegib‐Placebo) (90%CI) [4, 20]: 11.06 (8.88‐13.24) Milliseconds
- QTcF LS Mean [4, 20]: 415.66 Milliseconds
- QTcF Difference (Glasdegib‐Placebo) (90%CI) [4, 21]: 13.43 (11.25‐15.61) Milliseconds
- QTcF LS Mean [4, 21]: 417.72 Milliseconds
- QTcF Difference (Glasdegib‐Placebo) (90%CI) [4, 22]: 13.41 (11.23‐15.59) Milliseconds
- QTcF LS Mean [4, 22]: 418.60 Milliseconds
- QTcF Difference (Glasdegib‐Placebo) (90%CI) [4, 23]: 10.82 (8.64‐13.00) Milliseconds
- QTcF LS Mean [4, 23]: 413.08 Milliseconds
- QTcF Difference (Glasdegib‐Placebo) (90%CI) [4, 24]: 8.91 (6.73‐11.09) Milliseconds
- QTcF LS Mean [4, 24]: 413.96 Milliseconds
- QTc experienced by some patients ([5]; multiple dosing at 400 mg and 600 mg once daily): > 500 milliseconds
- maximum tolerated dose ([5]; single-agent, patients with advanced hematologic malignancies): 400 mg once daily
- treatment‐emergent AEs (TEAEs), number (healthy volunteers; glasdegib 150 mg single dose): 25
- treatment‐related AEs (TRAEs), number (healthy volunteers; glasdegib 150 mg single dose): 20
- treatment‐emergent AEs (TEAEs), number (healthy volunteers; glasdegib 300 mg single dose): 26
- treatment‐related AEs (TRAEs), number (healthy volunteers; glasdegib 300 mg single dose): 20
- tolerability (in words) (healthy volunteers; single oral doses of 150 and 300 mg, healthy adult subjects): well tolerated
- hERG potassium channel inhibition (in words) [6]: inhibit the human ether‐à‐go‐go‐related gene (hERG) potassium channels in a concentration‐dependent manner

SMILES: COc1c(N2C[C@@H]3CCCN[C@@H]3C2)c(F)cc2c(=O)c(C(=O)O)cn(C3CC3)c12 [Moxifloxacin]
- treatment‐emergent AEs (TEAEs), number (healthy volunteers; [25]): 27
- treatment‐related AEs (TRAEs), number (healthy volunteers; [25]): 23

— paper PMC7983888 (Clinical Pharmacology in Drug Development, 2020)
